LMPTP block – blocks human LMPTP phosphatase; recombinant LMPTP-A, OMFP fluorogenic substrate, fluorescence intensity; P24666; actives 0.22% (n = 360,000); inhibition, % at 20 µM; AID 651560;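 active = compounds that cut the enzyme signal by at least half of the control window in the single-dose screen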;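 also: plate controls were DMSO wells with enzyme plus substrate for no effect and substrate without enzyme for full effect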
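Test system – LMPTP-A phosphatase enzyme · Quantity – 0.625 nM LMPTP-A final · Reagent – OMFP substrate, 400 µM final · Dosing – one test concentration per compound, 20 µM, with 3% DMSO overall · Timing – 50 min enzyme reaction at room temperature, protected from light · Detection – fluorescence intensity · Controls – substrate-only low control, DMSO enzyme-plus-substrate high control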
DNMT1 block – blocks human DNA methyltransferase DNMT1. P26358. actives 0.83% (n = 360,000). inhibition (reported as % activation of signal), % at 10 µM. DNMT1 molecular beacon, Hinp1I cleavage, fluorescence; in the data active = inhibition above about 50%
Scp-1 inhibitor – inhibitors of human Scp-1 phosphatase; Q9GZU7; Recombinant Scp1, phosphopeptide, malachite green phosphate absorbance; inhibition, % at 20 µM; actives 0.88% (n = 340,000); AID 493091;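 active = inhibition above about 50% at 20 µM, limit read from the data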;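 also: plate controls were DMSO wells with enzyme for no effect and wells lacking enzyme for full effect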
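Material: truncated SCP-1 phosphatase (76-261aa) / Buffer or medium: 50 mM Tris acetate pH 5.5, 0.005% Tween-20, 10 mM MgCl2 / Compound dosing: one concentration, 20 µM, with 1.0% DMSO / Incubation: 45 min room-temperature reaction, 5 min colour, 30 min stabiliser / Detection: colorimetric free-phosphate detection, absorbance 630 nm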
F508del corr – correctors of CFTR F508del function in bronchial epithelial cells; CFBE cells, YFP halide quenching; stimulated with forskolin plus potentiator P3; % fluorescence drop versus neutral controls; activity (quench increase), % at 7.58 µM; actives 0.36% (n = 350,000);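 active = mean added fluorescence quench of at least 8% versus neutral control, with both replicates also reaching 8%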;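 also: cells transiently co-express mutant CFTR-F508del with the halide-sensitive YFP; corrector assay measuring rescue of mutant channel to the surface after 24 h compound exposure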
STEP block – STEP (human) phosphatase inhibition; P54829; recombinant STEP, OMFP fluorogenic substrate, fluorescence; inhibition, % at 20 µM; actives 0.25% (n = 360,000);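 active = inhibition at 20 µM, scaled per plate between control wells, above about 37%, limit read from the data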;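 also: 0% = DMSO with enzyme and substrate and 100% = substrate only without enzyme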
Target sequence (P54829 whole entry, looked up): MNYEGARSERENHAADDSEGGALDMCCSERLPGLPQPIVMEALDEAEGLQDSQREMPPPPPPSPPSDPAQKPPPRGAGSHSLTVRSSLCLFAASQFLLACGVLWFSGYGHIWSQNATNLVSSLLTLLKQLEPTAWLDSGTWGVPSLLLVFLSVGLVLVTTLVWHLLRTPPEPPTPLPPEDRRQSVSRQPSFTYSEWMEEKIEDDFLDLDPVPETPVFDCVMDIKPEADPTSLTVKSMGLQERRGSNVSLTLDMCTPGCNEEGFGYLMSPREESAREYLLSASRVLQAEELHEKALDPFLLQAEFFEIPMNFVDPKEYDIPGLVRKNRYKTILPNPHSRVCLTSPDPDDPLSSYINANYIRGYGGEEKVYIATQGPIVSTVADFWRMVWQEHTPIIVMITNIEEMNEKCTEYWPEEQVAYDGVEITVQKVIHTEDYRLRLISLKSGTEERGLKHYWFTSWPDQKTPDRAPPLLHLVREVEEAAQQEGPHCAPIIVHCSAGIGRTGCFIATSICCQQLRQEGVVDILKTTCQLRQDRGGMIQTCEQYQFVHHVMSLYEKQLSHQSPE
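Material: STEP (striatal-enriched tyrosine phosphatase) enzyme, cell-free; Compound dosing: 20 µM single dose in 1% DMSO; Technique: fluorescence read at 480 nm ex / 540 nm em; Times: reaction 20 min, ambient temperature; Medium: 50 mM Bis-Tris pH 6.0 with 2.5 mM DTT and 0.005% Tween 20; Also added: OMFP at 25 µM.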
SUMO1 PPI mod – modulators of human SUMO1-mediated protein-protein interactions; actives 0.33% (n = 360,000); SUMO1 binding to a labelled peptide, TR-FRET, 1 h; AID 602429; inhibition, % at 20 µM; P63165; in the data active = inhibition above about 37%
Numbers without * were called inactive; . = no result given. An excerpt weighted towards active compounds, which were near 1.6% of everything screened.

SMILES	LMPTP block	DNMT1 block	Scp-1 inhibitor	F508del corr	STEP block	SUMO1 PPI mod
Cc1cc2nc3s/c(=C/c4ccc(-c5ccccc5C(=O)O)o4)c(=O)n3c2cc1C	7	45	98*	4	24	16
COc1ccc(-c2cc(=O)c3c(O)cc(O)cc3o2)cc1	4	-1	-11	9.8*	0	-8
COc1cccc(N=C2NC(=O)/C(=C/c3cc([N+](=O)[O-])ccc3O)S2)c1	88*	3	44	5	50*	-5
O=[N+]([O-])c1cc(/C=N/Nc2nc3ccccc3[nH]2)c(O)cc1O	.	.	56*	.	.	.
O=C(c1cc(-c2cccc(Cl)c2)nc2ccccc12)N1CCN(c2ccccn2)CC1	6	-2	0	1	1	-3
C[C@H](CO)N1C[C@H](C)[C@@H](CN(C)Cc2ccncc2)Oc2ccc(NS(=O)(=O)c3cn(C)cn3)cc2CC1=O	.	.	.	0	.	.
NC(=O)CSc1nnc(COc2ccccc2)n1N	-2	5	1	0	1	0
O=c1oc2c(CN3CCCCC3)c(O)ccc2cc1-c1nc2ccccc2[nH]1	-1	7	-6	1	-6	-1
Cc1ccc(S(=O)(=O)N2CCOCC2)cc1C(=O)Nc1ccc(-c2cn3ccsc3n2)cc1	1	-5	-8	.	-2	45*
C[C@H]1CN([C@@H](C)CO)C(=O)c2cc(NC(=O)CCN3CCOCC3)ccc2O[C@H]1CN(C)S(=O)(=O)c1ccc(F)cc1	.	.	.	4	.	.
CN(C)CCNc1ccc(CO)c2oc3ccc(O)cc3c(=O)c12	0	43	2	2	-2	-46
CCN(C(=O)COC(=O)c1cc2c(s1)CCCC2)c1c(N)n(Cc2ccccc2)c(=O)[nH]c1=O	1	8	2	15*	-1	1
COc1ccc(Cc2nnc(NC(=O)Cc3cccs3)s2)cc1OC	17	75*	70*	.	9	12
Cc1ccc2c(c1C)NC(C(=O)O)C1CC=CC21 (stereo unspecified)	63*	103*	80*	.	20	86*
COc1ccc(NC(=O)c2cc(C3CC3)on2)c(OC)c1	0	-2	-1	8.2*	-1	-2
O=C1c2cccc3c(O)ccc(c23)C(=O)N1Cc1ccccc1	-4	68*	-13	.	-24	-82
Cc1noc(C)c1NC(=O)Nc1ccc2c(c1)C(=O)N([C@@H](C)CO)C[C@@H](C)[C@@H](CN(C)C(=O)Nc1cccc3ccccc13)OCCCC[C@@H](C)O2	.	.	.	1	.	.
CC(C)CC(=O)Nc1ncc([N+](=O)[O-])s1	7	5	-6	1	2	-12
O=C(O)COc1ccc(/C=N/n2c(COc3ccccc3)nc3ccccc3c2=O)cc1	-2	0	1	-3	-5	57*
C[C@@H]1CCCCO[C@H](CN(C)Cc2ccc(Cl)c(Cl)c2)[C@@H](C)CN([C@@H](C)CO)C(=O)c2cc(NC(=O)Nc3cccc4ccccc34)ccc2O1	.	.	.	4	.	.
CN(C(=O)COC(=O)c1ccc2c(c1)OCO2)C1CCCCC1	1	0	-2	2	-3	-3
Clc1ccc(N=c2ssnc2Cl)nc1	79*	-6	-11	1	31	21
O=C(O)c1cc(O)c2c(c1)[C@H]([C@H]1c3cc(C(=O)O)cc(O)c3C(=O)c3c(O[C@@H]4O[C@H](CO)[C@@H](O)[C@H](O)[C@H]4O)cccc31)c1cccc(OC3O[C@H](CO)[C@@H](O)[C@H](O)[C@H]3O)c1C2=O (stereo partly specified)	94*	97*	92*	0	98*	116*
CCOc1cc(OCC)cc(C(=O)N2CCC[C@H]2C(=O)N2CCC[C@H]2C(=O)N(C)Cc2ccccc2)c1	8	.	.	1	.	59*
CCOc1ccc(NC(=O)CN(C)C(=O)c2cc(-c3ccco3)nc3ccccc23)cc1OCC	2	-1	-5	-3	1	-5
Cc1ccnc2c1ccc1cccnc12	4	10	-8	9.4*	4	6
COc1cccc(NC(=O)Nc2ccc3c(c2)C(=O)N(C)[C@H]2CC[C@@H](CC(=O)O)O[C@@H]2CO3)c1	.	.	.	0	.	.
CO[C@H]1CN(C)C(=O)c2ccc(NC(C)=O)cc2OC[C@@H](C)N(S(=O)(=O)c2cn(C)cn2)C[C@@H]1C	.	.	.	-1	.	.

High-throughput results deposited in PubChem by several laboratories.
